Structures can show the parent of a compound that is named as a salt.

Experimental findings from ChEMBL document CHEMBL2163197, “Synthesis and antimitotic and tubulin interaction profiles of novel pinacol derivatives of podophyllotoxins” (2012) are described below.

Holding throughout (type): functional
For experiment [1], the system named is A549. Briefly: Growth inhibition of human A549 cells after 72 hrs by SRB assay. The note with it: A549, 72 h. In a few lines: (§1)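 Cell lines kept in RPMI with 10% FCS, 2 mM L-glutamine, penicillin/streptomycin at 37 °C, 5% CO2. Exposure 72 h to 10 concentrations from 10 to 0.0026 μg/mL. Cells fixed in 1% glutaraldehyde, stained with 0.4% SRB for 30 min, dye extracted in 10 mM Trizma base, absorbance read at 490 nm. GI50 from triplicate dose-response cultures by NCI algorithm; mean ± SD of three independent experiments.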

Experiment [2] has as its system HT-29. Briefly: Growth inhibition of human HT-29 cells after 72 hrs by SRB assay. The note with it: HT-29, 72 h. In a few lines:
as §1
A general note: In SRB staining, fixed cells bind dye roughly in proportion to their protein.

Experiment [3] has as its system SK-BR-3. Briefly: Growth inhibition of human SKBR3 cells after 72 hrs by SRB assay. The following applies: SK-BR-3, 72 h. In a few lines: as §1

A word on the GI50: it is the concentration giving 50% growth inhibition. High values mean lower sensitivity of the cells, low ones greater sensitivity of the cells. In the case of `COc1cc([C@@H]2c3cc4c(cc3/C(=C(\c3ccccc3)C(C)C)[C@H]3COC(=O)[C@@H]23)OCO4)cc(OC)c1OC`, the GI50 in experiment [1] worked out at 6210 nM; in experiment [2] it was 11400 nM; in experiment [3], 14300 nM.

In the case of `COc1cc([C@@H]2c3cc4c(cc3[C@](O)([C@@](C)(O)C(C)C)[C@H]3COC(=O)[C@H]23)OCO4)cc(OC)c1OC`, the 50% growth inhibitory concentration (GI50) is 1150 nM in experiment [1], 1730 nM in experiment [2] and 1030 nM in experiment [3].

In the case of `COc1cc([C@@H]2c3cc4c(cc3[C@@]3(OC(C)(C)O[C@H]3C)[C@H]3COC(=O)[C@H]23)OCO4)cc(OC)c1OC`, the GI50 turned out to be 6020 nM in experiment [1], 6560 nM in experiment [2] and 6140 nM in experiment [3].

For the compound `COc1cc([C@@H]2c3cc4c(cc3[C@@](O)(C(O)(c3ccccc3)c3ccccc3)[C@H]3COC(=O)[C@H]23)OCO4)cc(OC)c1OC`, the results for the concentration for 50% growth inhibition (GI50) in experiment [1], in experiment [2] and in experiment [3] were 874 nM, 528 nM and 524 nM, respectively.

For `COc1cc([C@@H]2c3cc4c(cc3[C@](O)(C3(O)CCCCC3)[C@H]3COC(=O)[C@@H]23)OCO4)cc(OC)c1OC`, the figures for the 50% growth inhibitory concentration (GI50) in experiment [1], in experiment [2] and in experiment [3] were 3620 nM, 2900 nM and 1250 nM, respectively.

In the case of `COc1cc([C@@H]2c3cc4c(cc3[C@@]3(OC(C)(C)O[C@@H]3C)[C@H]3COC(=O)[C@H]23)OCO4)cc(OC)c1OC`, the results for the 50% growth inhibitory concentration (GI50) in experiment [1], in experiment [2] and in experiment [3] were 6220 nM, 5230 nM and 5870 nM, respectively.

As for `COc1cc([C@@H]2c3cc4c(cc3[C@@H](O)[C@H]3COC(=O)[C@H]23)OCO4)cc(OC)c1OC` [EPIPODOPHYLLOTOXIN], the GI50 in experiment [1] and in experiment [2] was 60 nM throughout.

`COc1cccc2c1C(=O)c1c(O)c3c(c(O)c1C2=O)C[C@@](O)(C(=O)CO)C[C@@H]3O[C@H]1C[C@H](N)[C@H](O)[C@H](C)O1` [DOXORUBICIN HYDROCHLORIDE]: the concentration for 50% growth inhibition (GI50) in experiment [1] turned out to be 60.3 nM; in experiment [2], 153 nM; in experiment [3] it was 65.5 nM.

On to `COc1cc([C@@H]2c3cc4c(cc3[C@](O)(C(O)(c3ccccc3)c3ccccc3)[C@H]3COC(=O)[C@H]23)OCO4)cc(OC)c1OC`, for which the GI50 was determined as 376 nM in experiment [1], 281 nM in experiment [2] and 313 nM in experiment [3].

For the compound `COc1cc([C@@H]2c3cc4c(cc3[C@](O)([C@](C)(O)C(C)C)[C@H]3COC(=O)[C@H]23)OCO4)cc(OC)c1OC`, the results for the concentration for 50% growth inhibition (GI50) in experiment [1], in experiment [2] and in experiment [3] were 254 nM, 204 nM and 181 nM, respectively.

On to `COc1ccc([C@@](C)(O)[C@@]2(O)c3cc4c(cc3[C@@H](c3cc(OC)c(OC)c(OC)c3)[C@H]3C(=O)OC[C@@H]32)OCO4)cc1OC`, for which the values for the GI50 in experiment [1], in experiment [2] and in experiment [3] were 2620 nM, 4750 nM and 4990 nM, respectively.

In the case of `COc1cc([C@@H]2c3cc4c(cc3C(=C(C)C)[C@H]3COC(=O)[C@@H]23)OCO4)cc(OC)c1OC`, the results for the GI50 in experiment [1], in experiment [2] and in experiment [3] were 6440 nM, 8280 nM and 3780 nM, respectively.

Turning to `COc1cc([C@@H]2c3cc4c(cc3[C@](O)([C@H](O)C3CC=CCC3)[C@H]3COC(=O)[C@H]23)OCO4)cc(OC)c1OC` (some centres not stated), the GI50 in experiment [1] turned out to be 2030 nM; in experiment [2], 2510 nM; in experiment [3], 2430 nM.

With `C=C1c2cc3c(cc2[C@@H](c2cc(OC)c(OC)c(OC)c2)[C@@H]2C(=O)OC[C@H]12)OCO3`, the 50% growth inhibitory concentration (GI50) in experiment [1] came out at 28.1 nM; in experiment [2], 78.1 nM; in experiment [3] it was 66.8 nM.

For the compound `COc1cc([C@@H]2c3cc4c(cc3[C@@](O)(C3(O)CCCC3)[C@H]3COC(=O)[C@H]23)OCO4)cc(OC)c1OC`, the GI50 in experiment [1] was 1690 nM; in experiment [2], 2720 nM; in experiment [3], 2420 nM.

`COc1cc([C@@H]2c3cc4c(cc3[C@@](O)(C(C)(C)O)[C@H]3COC(=O)[C@H]23)OCO4)cc(OC)c1OC`: the 50% growth inhibitory concentration (GI50) in experiment [1] was 1480 nM; in experiment [2] it was 659 nM; in experiment [3], 511 nM.
